Assay results as given in PubChem BioAssay AID1800 (The Scripps Research Institute Molecular Screening Center, 2009).
Out of some 290,000 compounds screened, about 1,600 (0.55%) were called active. This is one part of a sample in which actives are shown more often than they occur. Values without a mark were called inactive.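 How the source made its calls: active means inhibition above the mean of all tested compounds plus 3 SD, set per campaign (cut at about 35% in these data); inactive means the rest.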

The molecules below were run on Hepatitis C virus NS3 helicase (assay: inhibitors of HCV NS3 helicase, primary screen, biochemical, Cy5 molecular beacon fluorescence (AID 1800;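 further: 0% = DMSO wells and 100% = thioflavine S control wells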)). Details: NS3 helicase DNA unwinding, at 10.9 µM, active compounds read high.
How it was run: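 test system = hepatitis C virus NS3 helicase domain fragment enzyme | reagent = annealed dual-labelled DNA beacon duplex, ATP-started | times = 1 h at 25 °C | detection = Cy5 fluorescence, 0 and 60 min reads | read-out basis = percent inhibition from t60/t0 fluorescence ratio | control set = DMSO and thioflavine S | replication = one well per compound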

Structure (SMILES) | inhibition
COc1ccc(-c2cc(C(=O)N3CCN(Cc4ccc5c(c4)OCO5)CC3)on2)cc1OC | -19.4%
O=C(Nc1ccc(N2CCOCC2)cc1)c1ccc(-c2ccccc2[N+](=O)[O-])o1 | -10.2%
O=C(CN1C(=O)S/C(=C\c2ccccc2Cl)C1=O)NC1C=CS(=O)(=O)C1 (centres undefined) | -23.6%
Cc1cccc(CCNS(=O)(=O)c2ccc(S(=O)(=O)NC3CCCC3)cc2)c1 | -9.33%
CNc1nnc(-c2ccco2)s1 | -1.81%
O=C(NCCc1ccccn1)c1nc(Cn2cc([N+](=O)[O-])cn2)no1 | 2.16%
Cc1ccc(-c2nn(-c3ccccc3)cc2/C=C2\SC(=S)N(CCCCCC(=O)O)C2=O)o1 | 45.9% (active)
CN(c1ccccc1)c1ccc(/C=c2\s/c(=C(/C#N)C(=O)C(C)(C)C)n(Cc3ccco3)c2=O)cc1 | 37% (active)
COc1ccc(OCC(=O)Nc2nnc(-c3ccco3)s2)cc1 | 58.5% (active)
CCC(NC(=O)C1CCCC1)c1ccc(C)cc1 (centres undefined) | 1.79%
O=C(CSc1nnc(Nc2ccccc2)s1)Nc1cccnc1Cl | 4.07%
CC(=O)Nc1ccc(NC(=O)CCCNC(=O)c2ccc(Cl)cc2)cc1 | -9.29%
COC1=C/C(=C/c2c(N)n3nc(CC(=O)N4CCOCC4)sc3nc2=O)C=CC1=O | 13.6%
Cc1cccc(N=C2NC(=O)/C(=C/c3cn(C)c4ccccc34)S2)c1 | -2.21%
CC(OC(=O)c1ccccc1N1C(=O)C2C3CCC(C3)C2C1=O)C(=O)c1ccccc1 (centres undefined) | 1.1%
Cc1cc(NC(=O)CSc2nnc(Nc3ccccc3F)s2)no1 | -0.95%
Nc1c(C(=O)c2cccs2)sc2nsc(SCCN3CCCCC3)c12 | -21.1%
CCOc1ccc(S(=O)(=O)N2CCC(C(=O)NCc3ccccn3)CC2)cc1Cl | 4.14%
COc1ccc(C(=O)NC2CCN(C(=S)NCCc3ccccc3)CC2)cc1 | 0.36%
COC(=O)c1cc(S(=O)(=O)N2CCN(c3cc(C)ccc3C)CC2)c[nH]1 | -25.3%
COc1ccc(CNS(=O)(=O)c2ccc(NC(=O)N3CCCCC3)cc2)cc1 | -6.52%
CS/C(=C\C(=O)c1ccco1)Nc1ccccc1Cl | 64.5% (active)
CC1CCN(S(=O)(=O)c2ccc(NC(=O)C3CC(=O)N(c4ccccc4)C3)cc2)CC1 (centres undefined) | -43.1%
O=c1c(-c2cccc(Cl)c2)c[nH]n1-c1ccccc1 | 4.7%

Structure (SMILES) | inhibition
CN(C(=O)COC(=O)c1cc(-c2ccco2)nc2ccccc12)C1CCS(=O)(=O)C1 (centres undefined) | 20.9%
Cc1ccc(S(=O)(=O)NCCSc2ccccc2)cc1[N+](=O)[O-] | -4.6%
COc1ccc(S(=O)(=O)NCC(=O)NC2CC2)cc1OC | 22.6%
COc1ccccc1C1/C(=C(/O)c2ccc(OC(C)C)cc2)C(=O)C(=O)N1c1cc(C)on1 (centres undefined) | 43.1% (active)
CN(C)S(=O)(=O)c1cccc(-c2nn(-c3ccccc3)cc2/C=C2\SC(=S)N(CC(=O)O)C2=O)c1 | 9.49%
CC(=O)N/N=C/c1cc2c(cc1[N+](=O)[O-])OCO2 | 3.66%
O=C(c1ccco1)N1CCN(C(=S)Nc2cc(F)cc(F)c2)CC1 | -5.92%
CC(=O)N1c2ccc(S(=O)(=O)N(C)CC(=O)N(C)Cc3ccccc3)cc2CC1C (centres undefined) | -2.38%
Cc1ccc(-c2ccc(/C=N/NC(=O)CN3CCOCC3)o2)cc1[N+](=O)[O-] | 6.31%
O=C(Nc1ccccc1)c1ccco1 | 10.7%
Cc1cc([N+](=O)[O-])c(-c2ccc(/C=N/n3cnnc3)o2)cc1Cl | 12.9%
CNS(=O)(=O)c1cccc(C(=O)NC2CCCc3ccccc32)c1 (centres undefined) | 37% (active)
Cc1cc(C)c(OCC(=O)N/N=C/c2ccco2)c(C)c1 | -4.49%
COc1ccc(NC(=O)CN2C(=O)CSc3ccc(S(=O)(=O)N4CCC(C)CC4)cc32)cc1 | -2.68%
CN(C)[C@@H]1C(=O)C(C(N)=O)=C(O)[C@@]2(O)C(=O)C3=C(O)c4c(O)ccc(Cl)c4[C@@H](O)[C@H]3C[C@@H]12 | 39.9% (active)
Cc1cc(C(=O)N/N=C/c2ccccc2[N+](=O)[O-])c(C)o1 | 5.42%
O=c1[nH]c(/C=C\c2cccc(C(F)(F)F)c2)nc(O)c1[N+](=O)[O-] | 47.4% (active)
COc1cc(CN2CCC(C(N)=O)CC2)ccc1OCc1ccccc1 | -5.96%
CCc1ccc(NC(=O)CS(=O)CC(=O)N2CCN(c3ccccc3F)CC2)cc1 (centres undefined) | 8.61%
O=c1cc(O)c(-c2cccc(C(F)(F)F)c2)c(Cl)[nH]1 | 13.8%
COc1cccc(CNC(=O)c2cccnc2Sc2ccc(Cl)cc2)c1 | -6.66%
Cc1ccc(S(=O)(=O)NCC(=O)N(CC(=O)NCC2CCCO2)c2cccc(F)c2)cc1 (centres undefined) | -2.87%
CC(C)c1ccc(S(=O)(=O)N2CCN(C(=O)c3ccc(N4CCCC4)c([N+](=O)[O-])c3)CC2)cc1 | -8.12%
COc1ccc(CCn2c(=N)c(C(=O)NCC3CCCO3)cc3c(=O)n4cccc(C)c4nc32)cc1OC (centres undefined) | 0.37%

Structure (SMILES) | inhibition
O=C(NCc1ccccc1)C(=O)NCC1OCCN1S(=O)(=O)c1ccc(Br)cc1 (centres undefined) | -0.44%
CSc1ccccc1OCc1cc(C(=O)N(C)CCc2c(C)n[nH]c2C)no1 | 11.5%
O=C1NN(c2ccccc2)C(=O)/C1=C/c1ccc(-c2cccc(C(=O)O)c2)o1 | 54.3% (active)
Fc1cccc(Cl)c1CSc1ccc(-c2ccco2)nn1 | 5.94%
COC(=O)c1cc(S(=O)(=O)N2CCC(C(N)=O)CC2)oc1C | 4.32%
COc1cc2ccccc2cc1C(=O)Nc1ccc(N2CCOCC2)cc1 | -2.47%
COCCNC(=O)C(c1ccc(C)cc1)N(C(=O)CCC(=O)Nc1ccccn1)c1cccc(C)c1 (centres undefined) | -11.8%
Cc1ccc2nc3c(cc(C(=O)NCCc4ccccc4)c(=N)n3CC3CCCO3)c(=O)n2c1 (centres undefined) | -6.17%
COc1cccc(NCCC(=O)c2cccc([N+](=O)[O-])c2)c1 | 2.63%
O=C(N/N=C/c1cc(Cl)cc([N+](=O)[O-])c1O)C(O)(c1ccccc1)c1ccccc1 | 24.1%
NC(=O)c1sc2nc3c(c(-c4ccccc4)c2c1N)CCC3 | 1.99%
Cc1occc1C(=O)N/N=C/c1ccc(-c2cccc([N+](=O)[O-])c2)o1 | 45.3% (active)
NS(=O)(=O)c1ccc(-c2ccc(/C=C3\SC(=O)NC3=O)o2)cc1 | 60.5% (active)
Cc1nnc(SCC(=O)N/N=C/c2cn(-c3ccccc3)nc2-c2ccc(F)cc2)n1-c1ccccc1 | -0.42%
O=C(C1=C(O)C(=O)N(Cc2ccccc2)C1c1cccnc1)c1ccco1 (centres undefined) | -5.86%
CC(C)CNC(=O)C(=O)Nc1ccc(N(C)C)cc1 | -3.21%
CN(Cc1ccc(F)cc1)C(=O)COc1ccc2ccccc2c1 | -17.8%
O=C(C[C@H]1C(=O)N(c2ccc(F)c(F)c2)C[C@@H]1Cc1ccccc1)Nc1ccccc1 | -4.71%
COc1ccc(NC(=O)CCC(=O)Nc2cc(OC)c(NC(=O)c3ccco3)cc2OC)c(OC)c1 | 7.66%
Cc1[nH]n(C(N)=S)c(=O)c1N=Nc1ccc(Cl)cc1Cl | 44.7% (active)
O=c1c2c(-c3ccccc3)ccnc2[nH]n1-c1ccccc1 | 47.7% (active)
CC1=NN(C(N)=S)C(=O)C1N=Nc1cc(Cl)ccc1Cl (centres undefined) | 34.2%
COc1cc(-c2nn3c(-c4cccc(C)c4)nnc3s2)cc(OC)c1OC | 12.9%
O=C(O)CCCC(=O)N1N=C(c2ccco2)CC1c1ccco1 (centres undefined) | 1.26%

Structure (SMILES) | inhibition
COc1ccc(C)cc1NC(=O)NCCCCc1ccccc1 | 2.02%
CC(=O)O[C@H]1c2ccccc2-c2ccccc2[C@@H]1OC(C)=O | 13.1%
Brc1ccccc1C1Nc2cccc3cccc(c23)N1 | 53.8% (active)
O=c1c(-c2ccccc2Cl)c[nH]n1-c1ccccc1 | 3.07%
CS(=O)(=O)N1CCN(CC(=O)NC2CCCC2)CC1 | 2.51%
Cc1cc(N2C(=O)C(O)=C(C(=O)c3ccc(C)o3)C2c2ccc(OCc3ccccc3)cc2)no1 (centres undefined) | 87.7% (active)
Cc1cccc(CCNS(=O)(=O)c2ccc3c(c2)NC(=O)CO3)c1 | -2.06%
CC(=O)C1=C(O)C(=O)N(c2ccc(Br)cc2)C1c1ccc([N+](=O)[O-])cc1 (centres undefined) | 36% (active)
Cc1ccc(C2Nc3cccc4cccc(c34)N2)cc1 | 38.8% (active)
COc1cc(C2C(C(=O)c3ccco3)=C(O)C(=O)N2c2cc(C)on2)ccc1OCc1ccccc1 (centres undefined) | 43.6% (active)
O=C1/C(=C/c2cccs2)CCc2ccccc21 | -2.06%
O=C(CN1CCN(CC(=O)Nc2ccc3c(c2)OCO3)CC1)Nc1ccc(F)cc1 | 2%
Cc1cccc(N2CCN(C(=O)CCS(=O)(=O)c3ccc4c(c3)NC(=O)C(C)S4)CC2)c1C (centres undefined) | -0.36%
COc1cccc(NC(=O)CSc2nnc(Cc3ccc(OC)c(OC)c3)o2)c1 | -10.1%
C=CCSc1nsc(NC(=O)Nc2cccc(C(C)=O)c2)n1 | -3.05%
CN1CCN(C(=O)c2cnn(-c3ccccc3)c2NC(=O)c2ccc([N+](=O)[O-])cc2)CC1 | 5.97%
CC1CCCN(c2ccc(C(=O)NCCc3ccccc3)cn2)C1 (centres undefined) | -1.78%
COc1ccc(C2C3=C(CCCC3=O)N(CC(=O)O)C3=C2C(=O)CCC3)cc1 | 2.66%
CCc1ccc(NC(=O)Nc2ccncc2)cc1 | -8.08%
O=S(=O)(Nc1ccc2nc(-c3ccco3)[nH]c2c1)c1ccccc1 | -5.98%
O=C(Nc1nnc(-c2ccc(F)cc2)s1)c1c(F)cccc1Cl | -8.63%
O=C(CCC(=O)n1ncc2ccccc21)NCc1ccccc1Cl | 12.6%
